Screens from PubChem.
TAAR1 antagonist: human TAAR1 antagonists, primary screen, Fluo-8 calcium fluorescence, CHO RD-HGA16 cells; Trace amine-associated receptor 1 (Homo sapiens), Q96RJ0; inhibition, % at 3 µM; AID 624466, 2012; antagonist; hit rate 1.5% among 360,000;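 active = inhibition above a per-plate cutoff, the mean inhibition of test compounds on that plate plus 3 SD, cut at about 49% in these data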;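 also: 0% = DMSO plus EC80 beta-PEA response and 100% = DMSO alone without agonist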
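Test system – hTAAR1-expressing CHO RD-HGA16 cells, Gα16-coupled · Also added – β-PEA at EC80 concentration, post-compound challenge · Compound – 3 µM, single point · Incubation – dye loading 75 min at 37 °C, then 30 min room temperature · Measured by – Fluo-8 intracellular calcium dye fluorescence, real-time kinetic reads · Benchmarks – vehicle and agonist controls · Replicates – singlicate, one well per test compound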
OX1R antag-1: antagonists of human orexin 1 receptor (OX1R). Orexin/Hypocretin receptor type 1 (Homo sapiens), O43613. AID 485270, 2010. OX1R-expressing cells, FRET antagonist read-out. inhibition, % at 6.6 µM. hit rate 1.8% among 330,000; in the data active = inhibition mostly above about 38%, no sharp cut-off; inactive = mostly below about 40%;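 also: 0% = agonist challenge alone and 100% = reference antagonist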
Target sequence (O43613 whole entry, looked up): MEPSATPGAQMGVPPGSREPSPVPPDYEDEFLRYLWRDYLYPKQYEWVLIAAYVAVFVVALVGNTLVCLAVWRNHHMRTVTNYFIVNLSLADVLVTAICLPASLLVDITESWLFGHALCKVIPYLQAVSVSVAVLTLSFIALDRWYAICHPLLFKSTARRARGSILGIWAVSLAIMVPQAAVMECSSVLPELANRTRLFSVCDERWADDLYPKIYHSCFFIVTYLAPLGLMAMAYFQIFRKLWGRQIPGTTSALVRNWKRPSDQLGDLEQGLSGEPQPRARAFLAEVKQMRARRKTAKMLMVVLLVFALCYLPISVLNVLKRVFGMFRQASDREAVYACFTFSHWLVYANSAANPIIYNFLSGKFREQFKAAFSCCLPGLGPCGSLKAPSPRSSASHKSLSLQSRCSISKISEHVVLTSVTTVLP
CHO parental Ca: ATP-evoked calcium signal inhibitors, parental CHO, primary screen, counter-screen for OX1R antagonist project, cell-based, fluorescence, Fluo-8 calcium dye; AID 463079, 2010; inhibition, % at 5.6 µM; hit rate 0.63% among 330,000; parental CHO-K1, ATP-induced calcium, Fluo-8 fluorescence;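 active = inhibition above that plate's mean sample inhibition plus 3 SD, cut at about 26% in these data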;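 also: 0% = ATP-challenged DMSO wells and 100% = DMSO wells without ATP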
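test system = CHO parental line | reagent = ATP stimulus | measured by = intracellular calcium via Fluo-8 no-wash fluorescent dye | control set = ATP and no-ATP DMSO wells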
OX1R antag-2: OX1R (HCRTR1) antagonists, primary screen, fluorescence, CHO/OX1R cells, Fluo-8 calcium, orexin A; Orexin/Hypocretin receptor type 1 (Homo sapiens), O43613; inhibition, % at 5 µM; hit rate 0.43% among 330,000; Fluo-8 calcium fluorescence;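 active = inhibition above its plate's threshold, mean inhibition of all tested compounds on the plate plus 3 SD, cut at about 37% in these data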;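 also: 0% = orexin A challenge wells and 100% = SB-334867-A antagonist wells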
GPR7 antagonist: GPR7 receptor antagonists, primary screen, cell-based, fluorescence, single concentration; GPR7-expressing cells, fluorescence antagonist assay; inhibition, % at 4.4 µM; hit rate 1.1% among 290,000; AID 1861, 2009; in the data active = inhibition above about 16%, passing the limit was not always enough;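 also: cells stimulated with the agonist NPW; 0% = agonist with vehicle and 100% = vehicle without agonist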
TAAR1 ag: human TAAR1 agonists, primary screen, Fluo-8 calcium fluorescence, CHO RD-HGA16 cells. activation, % at 3 µM. hit rate 0.99% among 360,000. vehicle wells 0%, saturating PEA agonist 100%;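 active = activation above the mean activation of all test compounds in the run plus 3 SD, cut at about 38% in these data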
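Signal – calcium-sensitive Fluo-8 signal, excitation 470-495, emission 515-575 nm · System – RD-HGA16 (CHO) cells co-expressing Gα16 and hTAAR1 · Incubation – 17-24 h seeding, 75 min 37 °C dye, 30 min RT · Compound dosing – 3 µM single concentration · Repeats – no replicates (n 1)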
TAAR1 nonsel count: nonselective antagonists in TAAR1 counter-screen cells, counter-screen for hTAAR1 antagonist project, cell-based, fluorescence, calcium; inhibition, % at 3 µM; AID 651780, 2012; counterscreen cell line, antagonist mode; hit rate 77% among 2,400; shares compounds with TAAR1 antagonist; in the data active = inhibition above about 22%;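 also: CHO-Ga16 host cells stimulated with ATP at an EC80 level; 0% = agonist EC80 plus vehicle and 100% = vehicle without agonist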
TAAR1 ant conf: human TAAR1 antagonists, retest of hits, confirmation, cell-based, fluorescence. TAAR1-expressing cells, fluorescence antagonist read-out. inhibition, % at 3 µM. hit rate 40% among 2,400. AID 651785, 2012. shares compounds with TAAR1 antagonist; in the data active = inhibition above about 49%;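 also: CHO-Ga16 host cells challenged with agonist PEA near its EC80; 0% = agonist at EC80 plus vehicle and 100% = vehicle with no agonist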
Ga16 ag counter: calcium activation in Ga16-expressing cells, counter-screen for TAAR1 antagonist project, cell-based, fluorescence. activation, % at 3 µM. shares compounds with TAAR1 antagonist. hit rate 18% among 2,400. AID 651953, 2012. agonist counterscreen; in the data active = activation above about 12%;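 also: 0% = vehicle wells and 100% = saturating stimulus response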
TAAR1 ag count: TAAR1 activation by candidate antagonists – cell-based, fluorescence, counter-screen for TAAR1 antagonist project. activation, % at 3 µM. hit rate 2% among 2,400. hTAAR1 cell line, agonist mode. shares compounds with TAAR1 antagonist; in the data active = activation above about 37%;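 also: CHO cells stably expressing TAAR1 with calcium dye readout; 0% = DMSO vehicle and 100% = full agonist response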
* hit, by the source's call. The list is not random: actives were taken first. Their share in the collection is about 4.5%.

Screening O=C1CCc2ccc(OCCCCN3CCN(c4cccc(Cl)c4Cl)CC3)cc2N1 returned TAAR1 antagonist 63*, OX1R antag-1 13, CHO parental Ca -6, OX1R antag-2 -27, GPR7 antagonist 20, TAAR1 ag 12, TAAR1 nonsel count 46*, TAAR1 ant conf 48, Ga16 ag counter 16* and TAAR1 ag count 31.
For COc1cccc(/C=N/NC(=O)c2cc(C34CC5CC(CC(C5)C3)C4)[nH]n2)c1 the results were TAAR1 antagonist 57*, OX1R antag-1 29, CHO parental Ca -14, OX1R antag-2 -11, GPR7 antagonist 12, TAAR1 ag 9, TAAR1 nonsel count 23*, TAAR1 ant conf 36, Ga16 ag counter 8 and TAAR1 ag count 18.
CCN(CC)S(=O)(=O)c1ccc(C(C)NCC(=O)Nc2ccccc2C(=O)NC2CC2)cc1 (stereo not drawn) was read as TAAR1 antagonist 59*, TAAR1 ag 11, TAAR1 nonsel count 33*, TAAR1 ant conf 52*, Ga16 ag counter 9 and TAAR1 ag count 9.
`C#CCNC(=O)C[C@@H]1C[C@@]2(C(=O)OCC)CCCC=C2N(CCC2=CCCCC2)C1=O` gave TAAR1 antagonist -21 and TAAR1 ag 1.
N#Cc1cc(NC(=O)c2ccc(Cl)cc2)ccc1Sc1ccccc1 was read as TAAR1 antagonist 73*, TAAR1 ag 6, TAAR1 nonsel count 35*, TAAR1 ant conf 48, Ga16 ag counter 9 and TAAR1 ag count 2.
O=C(NCCN1CCOCC1)c1ccc(=O)n(Cc2ccc(Cl)cc2)c1 was read as TAAR1 antagonist 105*, OX1R antag-1 18, CHO parental Ca -10, OX1R antag-2 -14, GPR7 antagonist -1, TAAR1 ag 7, TAAR1 nonsel count 12, TAAR1 ant conf 15, Ga16 ag counter 0 and TAAR1 ag count -2.
For CC1(C(=O)NS(=O)(=O)c2ccc(F)cc2F)CCN1C(=O)c1ccccc1 (stereo not drawn) the results were TAAR1 antagonist -29 and TAAR1 ag 2.
`O=C(CN(c1ccc2c(c1)OCCO2)S(=O)(=O)c1ccccc1)NCc1ccc(Cl)cc1` gave TAAR1 antagonist 75*, OX1R antag-1 9, CHO parental Ca -17, OX1R antag-2 -33, GPR7 antagonist -2, TAAR1 ag 14, TAAR1 nonsel count 26*, TAAR1 ant conf 62*, Ga16 ag counter 9 and TAAR1 ag count 12.
For O=C(NC(Cc1c[nH]c2ccccc12)C(=O)Nc1ccc(F)cc1)c1cccs1 (stereo not drawn) the results were TAAR1 antagonist -6, OX1R antag-1 8, CHO parental Ca -4, OX1R antag-2 -12, GPR7 antagonist -4 and TAAR1 ag 1.
For O=C(COC(=O)c1ccccc1[N+](=O)[O-])c1ccc2c(c1)OCO2 the results were TAAR1 antagonist 3, OX1R antag-1 14, CHO parental Ca 3, OX1R antag-2 -10 and TAAR1 ag 5.
